Calls of active or inactive are those of the source. The calls are words filed in the database; no cut-off is given here.

In experiment [1] the test system is HL-60. Nature of the experiment: Cell cycle arrest in human HL60 cells assessed as accumulation at G1 phase at 5 uM incubated for 72 hrs by flow cytometry (reference value: 47.02 +/- 6.19%). The experiment is classed as functional.
In experiment [2] the test system is HL-60. Nature of the experiment: Induction of mitochondrial membrane dissipation in human HL60 cells at 5 to 25 uM incubated for 24 to 72 hrs by FACS assay. Type of experiment: functional. The essentials:
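HL-60 cells (5 × 10^5) were treated 24, 48 or 72 h, washed in HBSS and loaded with TMRE for 20 min at 37 °C in the dark. TMRE fluorescence in FL2 was read by flow cytometry, with 1 × 10^4 gated cells per sample. Result is the percentage of cells with decreased fluorescence (dissipated MMP). Mean ± SD, n ≥ 3.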

In experiment [3] the test system is HL-60. Nature of the experiment: Antiproliferative activity against human HL60 cells assessed as cell number at 15 uM incubated for 48 hrs by Coulter counting method. The experiment is classed as functional. The method in brief:
(§1)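 HL-60 cells in RPMI with 10% heat-inactivated FCS, antibiotics and amphotericin, 37 °C, 5% CO2, seeded in 60 mm dishes. Compound added at 5, 15 or 25 µM for 24, 48 or 72 h. Absolute cell counts taken by Coulter counter and expressed as percentage of untreated control. Mean ± SD of at least three independent experiments; one-way ANOVA with Tukey test, p < 0.05.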

Experiment [4] deals with T1, DNA topoisomerase 1 (Homo sapiens) (UniProt P11387).
T1 sequence (whole entry): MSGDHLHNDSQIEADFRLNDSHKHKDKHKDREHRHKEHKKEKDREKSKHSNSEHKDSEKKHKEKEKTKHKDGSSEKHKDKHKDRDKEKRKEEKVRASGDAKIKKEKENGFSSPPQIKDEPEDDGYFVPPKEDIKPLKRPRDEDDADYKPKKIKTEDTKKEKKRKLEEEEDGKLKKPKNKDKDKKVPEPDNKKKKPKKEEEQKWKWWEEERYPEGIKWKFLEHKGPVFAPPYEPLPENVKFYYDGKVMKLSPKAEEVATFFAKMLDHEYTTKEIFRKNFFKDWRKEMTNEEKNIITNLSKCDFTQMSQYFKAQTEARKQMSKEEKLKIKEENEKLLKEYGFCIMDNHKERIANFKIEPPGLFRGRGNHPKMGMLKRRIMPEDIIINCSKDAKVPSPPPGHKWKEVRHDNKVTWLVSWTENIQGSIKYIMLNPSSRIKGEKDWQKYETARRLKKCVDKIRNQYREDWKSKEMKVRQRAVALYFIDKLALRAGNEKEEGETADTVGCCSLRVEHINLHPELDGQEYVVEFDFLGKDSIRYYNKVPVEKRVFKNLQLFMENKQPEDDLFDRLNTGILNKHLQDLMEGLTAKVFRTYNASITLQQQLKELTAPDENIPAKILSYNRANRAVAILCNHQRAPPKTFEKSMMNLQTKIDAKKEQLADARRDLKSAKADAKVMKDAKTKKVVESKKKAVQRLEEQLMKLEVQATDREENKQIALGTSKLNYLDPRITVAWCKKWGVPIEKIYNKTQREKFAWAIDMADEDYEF
Nature of the experiment: Inhibition of human topoisomerase 1 assessed as reduction in pBR322 DNA relaxation of relaxation at 60 uM by DNA unwinding assay.

The subject of experiment [5] is HL-60. Nature of the experiment: Cell cycle arrest in human HL60 cells assessed as accumulation at G2/M phase at 15 uM incubated for 48 hrs by flow cytometry (reference value: 16.42 +/- 1.03%). The experiment is classed as functional. A general note: A flow cytometer gives signals particle by particle.
For experiment [6], the system named is HL-60. In words: Induction of necrosis in human HL60 cells at 5 to 25 uM incubated for 48 hrs by AnnexinV/propidium iodide staining method. Type of experiment: functional, cell-based. The method in brief:
(§2)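 HL-60 cells (1.5 × 10^5) were exposed to compound, then stained 10 min with Annexin V-FITC in HEPES/CaCl2/NaCl binding buffer. Cells were washed, briefly stained with propidium iodide and analysed by flow cytometry for apoptotic and necrotic fractions. Mean ± SD of at least three independent experiments.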

The subject of experiment [7] is HL-60. In words: Cell cycle arrest in human HL60 cells assessed as accumulation at G1 phase at 5 uM incubated for 48 hrs by flow cytometry (reference value: 38.29 +/- 0.22%). The experiment is classed as functional.
Experiment [8] has as its system HL-60. In words: Induction of necrosis in human HL60 cells at 5 to 25 uM incubated for 72 hrs by AnnexinV/propidium iodide staining method. Type of experiment: functional, cell-based. The method in brief: as §2
Experiment [9] concerns HL-60. In words: Cell cycle arrest in human HL60 cells assessed as accumulation at S phase at 5 uM incubated for 48 hrs by flow cytometry (reference value: 45.29 +/- 1.23%). The experiment is classed as functional.
In experiment [10] the test system is HL-60. Nature of the experiment: Cell cycle arrest in human HL60 cells assessed as accumulation at G1 phase at 15 uM incubated for 24 hrs by flow cytometry (reference value: 35.96 +/- 1.63%). Type of experiment: functional.
Experiment [11] concerns HL-60. In words: Antiproliferative activity against human HL60 cells assessed as cell number at 25 uM incubated for 24 hrs by Coulter counting method. Type of experiment: functional. The essentials:
as §1

The subject of experiment [12] is HL-60. Nature of the experiment: Cell cycle arrest in human HL60 cells assessed as accumulation at G2/M phase at 25 uM incubated for 48 hrs by flow cytometry (reference value: 16.42 +/- 1.03%). Type of experiment: functional.
Experiment [13] concerns the target T1, DNA topoisomerase 1 (Homo sapiens). Nature of the experiment: Inhibition of human topoisomerase 1 assessed as reduction in pBR322 DNA relaxation of relaxation at 5 uM by DNA unwinding assay.
Experiment [14] concerns HL-60. In words: Cell cycle arrest in human HL60 cells assessed as accumulation at G2/M phase at 15 uM incubated for 72 hrs by flow cytometry (reference value: 12.68 +/- 3.21%). Type of experiment: functional.
The test system of experiment [15] is HL-60. In words: Antiproliferative activity against human HL60 cells assessed as cell number at 25 uM incubated for 72 hrs by Coulter counting method. Type of experiment: functional. The essentials:
as §1

Experiment [16] concerns HL-60. Nature of the experiment: Cell cycle arrest in human HL60 cells assessed as accumulation at G1 phase at 25 uM incubated for 48 hrs by flow cytometry (reference value: 38.29 +/- 0.22%). Type of experiment: functional.
The test system of experiment [17] is HL-60. Nature of the experiment: Induction of apoptosis in human HL60 cells at 5 to 25 uM incubated for 48 hrs by AnnexinV/propidium iodide staining method. Type of experiment: functional, cell-based. The essentials: (§3)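 HL-60 cells (1.5 × 10^5) were treated at 5–25 µM for 24, 48 or 72 h and harvested. They were stained with Annexin V-FITC for 10 min in HEPES/CaCl2/NaCl binding buffer, washed, briefly stained with PI (1 mg/mL) and analysed by flow cytometry for apoptosis and necrosis. Mean ± SD, n ≥ 3.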

Experiment [18] deals with HL-60. Nature of the experiment: Antiproliferative activity against human HL60 cells assessed as cell number at 5 uM incubated for 72 hrs by Coulter counting method. Type of experiment: functional. The method in brief: as §1
Experiment [19] concerns HL-60. Nature of the experiment: Cell cycle arrest in human HL60 cells assessed as accumulation at G1 phase at 15 uM incubated for 48 hrs by flow cytometry (reference value: 38.29 +/- 0.22%). The experiment is classed as functional.
Experiment [20] has as its system HL-60. Nature of the experiment: Cell cycle arrest in human HL60 cells assessed as accumulation at G2/M phase at 25 uM incubated for 72 hrs by flow cytometry (reference value: 12.68 +/- 3.21%). Type of experiment: functional.
Experiment [21] has as its system HL-60. In words: Cell cycle arrest in human HL60 cells assessed as accumulation at G1 phase at 25 uM incubated for 72 hrs by flow cytometry (reference value: 47.02 +/- 6.19%). The experiment is classed as functional.
Experiment [22] concerns HL-60. In words: Cell cycle arrest in human HL60 cells assessed as accumulation at G2/M phase at 5 uM incubated for 72 hrs by flow cytometry (reference value: 12.68 +/- 3.21%). Type of experiment: functional.
For experiment [23], the system named is HL-60. In words: Induction of apoptosis in human HL60 cells at 5 to 25 uM incubated for 72 hrs by AnnexinV/propidium iodide staining method. Type of experiment: functional, cell-based. The essentials: as §3

For the molecule `CCNC(=N)Nc1ccc2cc3ccc(NC(=N)NCC)cc3nc2c1.Cl.Cl.O`, the outcome with HL-60 [1], in the experiment on HL-60 [2], with HL-60 [5], in the experiment with HL-60 [6], with HL-60 [7] and with HL-60 [8] was inactive. Also, the result in the experiment with HL-60 [9], in the experiment on HL-60 [10], with HL-60 [12], in the experiment on HL-60 [14], in the experiment on HL-60 [16] and in the experiment on HL-60 [17] was inactive. Besides, the outcome in the experiment on HL-60 [19], with HL-60 [20], with HL-60 [21], in the experiment with HL-60 [22] and in the experiment with HL-60 [23] was inactive. For the same molecule, the Activity with HL-60 [3] turned out to be 80.03%; with HL-60 [11], 71.98%; in the experiment with HL-60 [15] it was 94.84%; in the experiment with HL-60 [18], 79.32%. Moreover, the “Topoisomerase 1 inhibition (active/inactive)” value in experiment [4] is “Active”. Besides, the result in experiment [13] was Active.

`CCCCCCNC(=N)Nc1ccc2cc3ccc(NC(=N)NCCCCCC)cc3nc2c1.Cl.Cl.O`: the Activity with HL-60 [1] came to 48.93%; in the experiment on HL-60 [2], 70%; in the experiment on HL-60 [3], 52.7%; in the experiment on HL-60 [5], 8.11%; in the experiment with HL-60 [7], 45.1%; with HL-60 [9], 43.54%. In addition, the Activity is 41.77% in the experiment on HL-60 [10]; 76.71% with HL-60 [11]; 6.51% in the experiment with HL-60 [12]; 5.85% with HL-60 [14]; 20.46% with HL-60 [15]; 65.72% in the experiment with HL-60 [16]. Also, the Activity worked out at 57.54% in the experiment with HL-60 [18]; 64.37% in the experiment with HL-60 [19]; 3.91% in the experiment with HL-60 [20]; 73.59% in the experiment with HL-60 [21]; 7.47% with HL-60 [22]. Also, the “Topoisomerase 1 inhibition (active/inactive)” value in [4] was “Active”. Also, the result (with HL-60 [6]; in the experiment with HL-60 [8]; in experiment [13]; in the experiment on HL-60 [17]; in the experiment with HL-60 [23]) was Active.

Values taken from ChEMBL document CHEMBL2169850, “3,6-bis(3-alkylguanidino)acridines as DNA-intercalating antitumor agents” (Eur J Med Chem, 2012).
